Several values for one entry are separate records, joined by “and”; a condition that tells them apart may be missing. Equal entries are not always repeated.
System: U2OS
Test: Multiplex assay against U2OS
Format: toxicity, cell-based
Settings: human
Summary of the method: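 Values for tubulin, mitochondrial-mass and membrane-permeability phenotypes are per cents of cells with healthy nuclei. These cells were identified by CellPathfinder machine-learning gating of live cells that had been stained at seeding with Hoechst33342, BioTracker Green Microtubule Cytoskeleton Dye, MitoTracker Red and Annexin V Alexa Fluor 680 and imaged on a CQ1 microscope at 37°C and 5% CO2 after compound addition. The gating first set Hoechst high-intensity objects apart from normal cells, then split normal cells into healthy, pyknosed or fragmented nuclei, and pyknosed cells into mitotic or apoptotic.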

[1] = 12 h, 1 µM, compound concentration 1 uM
[2] = 12 h, 10 µM, compound concentration 10 uM
[3] = 24 h, 1 µM, compound concentration 1 uM
[4] = 24 h, 10 µM, compound concentration 10 uM
[5] = 48 h, 1 µM, compound concentration 1 uM
[6] = 48 h, 10 µM, compound concentration 10 uM

SMILES: Cc1cnc(-c2cc(N3CCN(C(=O)CCS(C)(=O)=O)CC3)ncc2Cl)c(C)c1
- Population Apoptotic (%) [1]: 86% and 100%
- Population Fragmented Nuclei (%) [1]: 37% and 18%
- Population Healthy Nuclei (%) [1]: 54% and 73%
- Population Hoechst High Intensity Objects (%) [1]: 2% and 1%
- Population Membrane Permeable-Phenotype (%) [1]: 10%
- Population Mitochondria Different-Phenotype (%) [1]: 1% and 7%
- Population Mitotic Cells (%) [1]: 13% and 0%
- Population Normal (%) [1]: 97% and 98%
- Population Pyknosed Nuclei (%) [1]: 8%
- Population Tubulin-Different-Phenotype (%) [1]: 2% and 7%
- Total Cell Count [1]: 183 and 111
- Population Apoptotic (%) [2]: 85% and 75%
- Population Fragmented Nuclei (%) [2]: 24% and 17%
- Population Healthy Nuclei (%) [2]: 67% and 73%
- Population Hoechst High Intensity Objects (%) [2]: 1%
- Population Mitochondria Different-Phenotype (%) [2]: 3% and 7%
- Population Mitotic Cells (%) [2]: 14% and 25%
- Population Normal (%) [2]: 98%
- Population Pyknosed Nuclei (%) [2]: 8% and 9%
- Total Cell Count [2]: 258 and 88
- Population Apoptotic (%) [3]: 80% and 90%
- Population Fragmented Nuclei (%) [3]: 30% and 17%
- Population Healthy Nuclei (%) [3]: 62% and 75%
- Population Hoechst High Intensity Objects (%) [3]: 2%
- Population Membrane Permeable-Phenotype (%) [3]: 5% and 8%
- Population Mitochondria Different-Phenotype (%) [3]: 3% and 5%
- Population Mitotic Cells (%) [3]: 20% and 10%
- Population Normal (%) [3]: 97%
- Population Pyknosed Nuclei (%) [3]: 6% and 7%
- Population Tubulin-Different-Phenotype (%) [3]: 2% and 8%
- Total Cell Count [3]: 220 and 136
- Population Apoptotic (%) [4]: 80% and 85%
- Population Fragmented Nuclei (%) [4]: 20% and 21%
- Population Healthy Nuclei (%) [4]: 74% and 64%
- Population Hoechst High Intensity Objects (%) [4]: 2% and 0%
- Population Mitochondria Different-Phenotype (%) [4]: 2% and 1%
- Population Mitotic Cells (%) [4]: 20% and 14%
- Population Normal (%) [4]: 97% and 99%
- Population Pyknosed Nuclei (%) [4]: 4% and 13%
- Population Tubulin-Different-Phenotype (%) [4]: 0% and 7%
- Total Cell Count [4]: 309 and 103
- Population Apoptotic (%) [5]: 78% and 95%
- Population Fragmented Nuclei (%) [5]: 29% and 15%
- Population Healthy Nuclei (%) [5]: 63% and 73%
- Population Hoechst High Intensity Objects (%) [5]: 0% and 1%
- Population Membrane Permeable-Phenotype (%) [5]: 3% and 4%
- Population Mitochondria Different-Phenotype (%) [5]: 2% and 5%
- Population Normal (%) [5]: 99% and 98%
- Population Pyknosed Nuclei (%) [5]: 7% and 10%
- Population Tubulin-Different-Phenotype (%) [5]: 1% and 3%
- Total Cell Count [5]: 325 and 184
- Population Apoptotic (%) [6]: 94% and 100%
- Population Fragmented Nuclei (%) [6]: 11% and 22%
- Population Healthy Nuclei (%) [6]: 80% and 71%
- Population Hoechst High Intensity Objects (%) [6]: 1% and 3%
- Population Membrane Permeable-Phenotype (%) [6]: 4% and 13%
- Population Mitochondria Different-Phenotype (%) [6]: 2% and 7%
- Population Mitotic Cells (%) [6]: 5% and 0%
- Population Normal (%) [6]: 98% and 96%
- Population Pyknosed Nuclei (%) [6]: 7% and 5%
- Population Tubulin-Different-Phenotype (%) [6]: 2% and 7%

SMILES: Cc1ccccc1C(=O)Nc1ccc(C(=O)N2CCCC(N(C)C)c3ccccc32)cc1.Cl (centres undefined)
- Population Apoptotic (%) [1]: 91% and 77%
- Population Fragmented Nuclei (%) [1]: 20% and 14%
- Population Healthy Nuclei (%) [1]: 70% and 79%
- Population Hoechst High Intensity Objects (%) [1]: 1%
- Population Membrane Permeable-Phenotype (%) [1]: 5% and 4%
- Population Mitochondria Different-Phenotype (%) [1]: 3% and 5%
- Population Mitotic Cells (%) [1]: 8% and 22%
- Population Normal (%) [1]: 98%
- Population Pyknosed Nuclei (%) [1]: 8% and 5%
- Population Tubulin-Different-Phenotype (%) [1]: 4% and 1%
- Total Cell Count [1]: 282 and 157
- Population Apoptotic (%) [2]: 59% and 56%
- Population Fragmented Nuclei (%) [2]: 18%
- Population Healthy Nuclei (%) [2]: 55% and 62%
- Population Hoechst High Intensity Objects (%) [2]: 4% and 1%
- Population Membrane Permeable-Phenotype (%) [2]: 14% and 15%
- Population Mitochondria Different-Phenotype (%) [2]: 11% and 25%
- Population Mitotic Cells (%) [2]: 40% and 43%
- Population Normal (%) [2]: 95% and 98%
- Population Pyknosed Nuclei (%) [2]: 25% and 19%
- Population Tubulin-Different-Phenotype (%) [2]: 8% and 15%
- Total Cell Count [2]: 213 and 83
- Population Apoptotic (%) [3]: 88% and 66%
- Population Fragmented Nuclei (%) [3]: 18% and 13%
- Population Healthy Nuclei (%) [3]: 70% and 77%
- Population Hoechst High Intensity Objects (%) [3]: 0% and 1%
- Population Membrane Permeable-Phenotype (%) [3]: 6% and 5%
- Population Mitochondria Different-Phenotype (%) [3]: 3% and 4%
- Population Mitotic Cells (%) [3]: 11% and 33%
- Population Normal (%) [3]: 99% and 98%
- Population Pyknosed Nuclei (%) [3]: 10% and 9%
- Population Tubulin-Different-Phenotype (%) [3]: 4% and 3%
- Total Cell Count [3]: 333 and 192
- Population Apoptotic (%) [4]: 71% and 46%
- Population Fragmented Nuclei (%) [4]: 16% and 27%
- Population Healthy Nuclei (%) [4]: 51% and 53%
- Population Hoechst High Intensity Objects (%) [4]: 4% and 5%
- Population Membrane Permeable-Phenotype (%) [4]: 16% and 18%
- Population Mitochondria Different-Phenotype (%) [4]: 14% and 18%
- Population Mitotic Cells (%) [4]: 28% and 53%
- Population Normal (%) [4]: 95% and 94%
- Population Pyknosed Nuclei (%) [4]: 31% and 18%
- Population Tubulin-Different-Phenotype (%) [4]: 6% and 18%
- Total Cell Count [4]: 211 and 73
- Population Apoptotic (%) [5]: 85% and 83%
- Population Fragmented Nuclei (%) [5]: 14% and 15%
- Population Healthy Nuclei (%) [5]: 71% and 72%
- Population Hoechst High Intensity Objects (%) [5]: 1%
- Population Membrane Permeable-Phenotype (%) [5]: 5% and 7%
- Population Mitochondria Different-Phenotype (%) [5]: 3% and 5%
- Population Mitotic Cells (%) [5]: 14% and 16%
- Population Normal (%) [5]: 98%
- Population Pyknosed Nuclei (%) [5]: 13% and 12%
- Population Tubulin-Different-Phenotype (%) [5]: 3% and 4%
- Total Cell Count [5]: 414 and 248
- Population Apoptotic (%) [6]: 71% and 84%
- Population Fragmented Nuclei (%) [6]: 28%
- Population Healthy Nuclei (%) [6]: 43% and 42%
- Population Hoechst High Intensity Objects (%) [6]: 8%
- Population Membrane Permeable-Phenotype (%) [6]: 17% and 11%
- Population Mitotic Cells (%) [6]: 28% and 16%
- Population Normal (%) [6]: 91%
- Population Pyknosed Nuclei (%) [6]: 28% and 29%
- Population Tubulin-Different-Phenotype (%) [6]: 7% and 13%
- Total Cell Count [6]: 206 and 93

SMILES: Cc1nc2ccc(Oc3ccc(F)cc3)cc2c(=O)n1C[C@H]1CCCN(C(C)C)C1.Cl
- Population Apoptotic (%) [1]: 83% and 60%
- Population Fragmented Nuclei (%) [1]: 25% and 14%
- Population Healthy Nuclei (%) [1]: 64% and 81%
- Population Hoechst High Intensity Objects (%) [1]: 3% and 1%
- Population Membrane Permeable-Phenotype (%) [1]: 9% and 17%
- Population Mitochondria Different-Phenotype (%) [1]: 3% and 7%
- Population Mitotic Cells (%) [1]: 16% and 40%
- Population Normal (%) [1]: 96% and 98%
- Population Pyknosed Nuclei (%) [1]: 10% and 4%
- Population Tubulin-Different-Phenotype (%) [1]: 7% and 9%
- Total Cell Count [1]: 244 and 125
- Population Apoptotic (%) [2]: 65% and 78%
- Population Fragmented Nuclei (%) [2]: 25% and 24%
- Population Healthy Nuclei (%) [2]: 59% and 58%
- Population Hoechst High Intensity Objects (%) [2]: 3% and 4%
- Population Membrane Permeable-Phenotype (%) [2]: 58% and 25%
- Population Mitochondria Different-Phenotype (%) [2]: 61% and 75%
- Population Mitotic Cells (%) [2]: 35% and 21%
- Population Normal (%) [2]: 96% and 95%
- Population Pyknosed Nuclei (%) [2]: 15% and 17%
- Population Tubulin-Different-Phenotype (%) [2]: 63% and 47%
- Population Apoptotic (%) [3]: 78% and 80%
- Population Fragmented Nuclei (%) [3]: 23% and 21%
- Population Healthy Nuclei (%) [3]: 65% and 71%
- Population Hoechst High Intensity Objects (%) [3]: 4% and 2%
- Population Membrane Permeable-Phenotype (%) [3]: 7% and 11%
- Population Mitochondria Different-Phenotype (%) [3]: 5% and 9%
- Population Mitotic Cells (%) [3]: 21% and 20%
- Population Normal (%) [3]: 95% and 97%
- Population Pyknosed Nuclei (%) [3]: 10% and 6%
- Population Tubulin-Different-Phenotype (%) [3]: 4% and 8%
- Total Cell Count [3]: 276 and 146
- Population Apoptotic (%) [4]: 77% and 76%
- Population Fragmented Nuclei (%) [4]: 25% and 22%
- Population Healthy Nuclei (%) [4]: 57% and 52%
- Population Hoechst High Intensity Objects (%) [4]: 4% and 6%
- Population Membrane Permeable-Phenotype (%) [4]: 37% and 22%
- Population Mitochondria Different-Phenotype (%) [4]: 63% and 62%
- Population Mitotic Cells (%) [4]: 22% and 23%
- Population Normal (%) [4]: 95% and 93%
- Population Pyknosed Nuclei (%) [4]: 16% and 24%
- Population Tubulin-Different-Phenotype (%) [4]: 47% and 40%
- Population Apoptotic (%) [5]: 84% and 93%
- Population Fragmented Nuclei (%) [5]: 19%
- Population Healthy Nuclei (%) [5]: 69% and 72%
- Population Hoechst High Intensity Objects (%) [5]: 1% and 0%
- Population Membrane Permeable-Phenotype (%) [5]: 7%
- Population Mitochondria Different-Phenotype (%) [5]: 5%
- Population Mitotic Cells (%) [5]: 15% and 6%
- Population Normal (%) [5]: 98% and 99%
- Population Pyknosed Nuclei (%) [5]: 10% and 7%
- Population Tubulin-Different-Phenotype (%) [5]: 4% and 6%
- Total Cell Count [5]: 371 and 213
- Population Apoptotic (%) [6]: 77% and 88%
- Population Fragmented Nuclei (%) [6]: 29%
- Population Healthy Nuclei (%) [6]: 54% and 51%
- Population Hoechst High Intensity Objects (%) [6]: 5% and 8%
- Population Membrane Permeable-Phenotype (%) [6]: 29% and 27%
- Population Mitochondria Different-Phenotype (%) [6]: 36% and 41%
- Population Mitotic Cells (%) [6]: 22% and 11%
- Population Normal (%) [6]: 94% and 91%
- Population Pyknosed Nuclei (%) [6]: 16% and 19%
- Population Tubulin-Different-Phenotype (%) [6]: 23% and 35%

— ChEMBL document CHEMBL5724801, “EUbOPEN Chemogenomics Library - Multiplex” (2024)
